Results gathered from unrelated publications.
Each line is one published result; the experiments were not run side by side.
Target: Cyclin-dependent kinase 18 (CDK18, Homo sapiens, UniProt Q07002)

With `CCN1CCN(Cc2ccc(C(=O)Nc3ccc(C)c(Oc4ccc5c(c4)CC(=O)N5)c3)cc2C(F)(F)F)CC1` the remaining binding was 100% (binding, competition with immobilised ligand; 1 µM).
The remaining binding of `NS(=O)(=O)c1cc(NC(=O)Cc2ccccc2)ccc1Oc1cccc(Cl)c1` is reported as 100% (cell-free assay, competition with immobilised ligand; 1 µM).
`COc1cnc(Nc2cccc(S(N)(=O)=O)c2)nc1N1CCN(c2ccccc2)CC1` gave a remaining binding of 98% (binding, competition with immobilised ligand; 1 µM).
With `Nc1ncc2c(n1)-c1c([nH]c3ccc(C#CC4CC4)cc13)CCCC2` the remaining binding was 100% (binding, competition with immobilised ligand; 1 µM).
`C=CC(=O)N1CCC(C(=O)NCC(=O)N2CCN(c3nc(-c4cnc(N)nc4C(F)F)nc(N4CCOCC4)n3)CC2)CC1` gave a remaining binding of 95% (binding, competition with immobilised ligand; 1 µM).
With `CC1CCCN1c1nccc(-c2cnn3ncccc23)n1` (centres unmarked) the remaining binding was 100% (binding; 1 µM).
For `COc1ncc2cc3ccccc3nc2c1C#N`, the remaining binding was 90% (cell-free assay, competition with immobilised ligand; 5 µM).
With `CNC(=O)[C@@H]1CC[C@@H](n2c(-c3ccc4cnccc4c3)nc3ccc(C(=O)NCc4cccc(C(N)=O)c4)cc32)C1` the remaining binding was 100% (binding, competition with immobilised ligand; 1 µM).
`O=C(NCC1CCOCC1)c1n[nH]cc1NC(=O)c1c(F)cccc1F` gave a remaining binding of 86% (binding, competition with immobilised ligand; 1 µM).
The remaining binding of `O=C(Nc1ccc(Oc2ccc(F)cc2)cc1)N1CCc2ncccc2[C@H]1c1ccc(F)cc1` is reported as 98% (cell-free assay, competition with immobilised ligand; 1 µM).
With `N[C@@H]1CCN(c2nccc(-c3cnn4ncccc34)n2)C1` the remaining binding was 100% (binding; 1 µM).
For `Cc1cnc(Nc2ccc(C(=O)N3CCC(N4CCCC4)CC3)cc2)nc1-c1cc2ccccc2s1`, the remaining binding was 100% (binding, competition with immobilised ligand; 1 µM).
The remaining binding of `C[C@H]1CCN(c2nccc(-c3cnn4ncccc34)n2)C1` is reported as 100% (binding; 1 µM).
`C[C@H](c1cccc(C#N)c1)n1cc(Cl)cc(C(N)=O)c1=N` has a remaining binding of 100% (cell-free assay, competition with immobilised ligand; 1 µM).
`COc1ccnn2ncc(-c3ccnc(N(C)C)n3)c12` has a remaining binding of 100% (binding; 1 µM).
For `CCC(=N\O)/C(C)=C/c1ccc(F)cc1`, the remaining binding was 89% (cell-free assay, competition with immobilised ligand; 1 µM).
`F[C@@H]1CCN(c2nccc(-c3cnn4ncccc34)n2)C1` has a remaining binding of 86% (binding; 1 µM).
With `CN1CCN(c2ccc(Nc3nccc(-c4cccc([N+](=O)[O-])c4)n3)cc2C(F)(F)F)CC1` the remaining binding was 56% (binding; 10 µM).
With `O=C(c1ccc(Nc2ncc(Cl)c(-c3ccc(Cl)s3)n2)cc1)N1CCC(N2CCCC2)CC1` the remaining binding was 43% (binding, competition with immobilised ligand; 1 µM).
For `CC1=C(C#N)[C@@H](c2ccc3[nH]nc(C)c3c2)C(C#N)=C(c2ccc(Cl)cc2)N1`, the remaining binding was 100% (cell-free assay, competition with immobilised ligand; 1 µM).
For `O=C(c1ccc(Nc2ncc(Cl)c(-c3cc4ccccc4s3)n2)cc1)N1CCC(N2CCCC2)CC1`, the remaining binding was 64% (binding, competition with immobilised ligand; 1 µM).
`CN(CCCC(F)(F)F)c1nccc(-c2cnn3ncccc23)n1` has a remaining binding of 52% (binding; 1 µM).
`CNC(=O)Nc1ccc2c(c1)[C@@]1(CC2)OC(=O)N(CC(=O)N(Cc2ccc(F)cc2)[C@@H](C)C(F)(F)F)C1=O` gave a remaining binding of 100% (cell-free assay, competition with immobilised ligand; 1 µM).
